Laboratory results reported in paper PMC11491786 (Zoological Research, 2024).
No end group written: not given here.

Tests used:
male C57BL/6J mice = test: FeCl3-induced carotid artery thrombosis; type: in vivo, mouse; conditions: 2 500 U/kg i.v., 10% FeCl3, 5 min and 10 min, vs PBS-treated group
Summary of the method: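 Male C57BL/6J mice (6 weeks old, n=6–7) were given i.v. saline (100 µL; control), heparin sodium 2 500 U/kg, or test compound at 0.5 or 2 mg/kg, 5 min before induction, under anaesthesia. Filter paper with 10% (w/v) FeCl3 was applied to the exposed left carotid artery for 30 s. Flow in the region of interest was followed by laser speckle perfusion imaging for 30 min, with images analysed at 5 and 10 min. Occlusion was scored as a red-to-blue change.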

HEK 293T cells = test: Cytotoxicity assay; type: cell-based, human; conditions: 12.5 to 200 μg/mL, 8 h, CCK8
Summary of the method: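 HEK 293T cells were grown in DMEM/F-12 with 10% FBS and 1% penicillin-streptomycin at 37°C, 5% CO2. They were seeded at 3×10^4 cells/well and allowed 12 h to adhere. Test compound (12.5–200 µg/mL, plus 0) was added for 8 h. CCK-8 was then added for 3 h and OD450 read. Viability is given as % of untreated control; n=8–12.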

mouse splenocytes = test: Cytotoxicity assay; type: cell-based; conditions: 12.5 to 200 μg/mL, 8 h, CCK8
Summary of the method: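 Mouse splenocytes were prepared by crushing fresh spleens in PBS and passing them through a 200-mesh sieve. Cells were cultured in RPMI1640 at 37°C, 5% CO2, seeded at 2×10^5 cells/well and given 12 h to settle. Test compound (12.5–200 µg/mL, plus 0) was added for 8 h, followed by CCK-8 for 3 h and an OD450 read. Viability is reported as % of control; n=8–12.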

PK [1] = biological target: T1, PK (Homo sapiens, UniProt P03952); test: Chromogenic assay, PK; type: biochemical
Target sequence in this assay (P03952 391-638 limits assumed): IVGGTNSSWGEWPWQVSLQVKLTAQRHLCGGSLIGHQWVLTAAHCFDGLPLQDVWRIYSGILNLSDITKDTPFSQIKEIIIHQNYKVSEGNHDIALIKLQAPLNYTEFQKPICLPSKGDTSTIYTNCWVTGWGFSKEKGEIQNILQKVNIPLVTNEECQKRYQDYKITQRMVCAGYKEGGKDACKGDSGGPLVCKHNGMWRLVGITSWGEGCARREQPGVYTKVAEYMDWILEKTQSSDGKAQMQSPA
Target sequence in this assay (P03952 20-390 partner limits assumed): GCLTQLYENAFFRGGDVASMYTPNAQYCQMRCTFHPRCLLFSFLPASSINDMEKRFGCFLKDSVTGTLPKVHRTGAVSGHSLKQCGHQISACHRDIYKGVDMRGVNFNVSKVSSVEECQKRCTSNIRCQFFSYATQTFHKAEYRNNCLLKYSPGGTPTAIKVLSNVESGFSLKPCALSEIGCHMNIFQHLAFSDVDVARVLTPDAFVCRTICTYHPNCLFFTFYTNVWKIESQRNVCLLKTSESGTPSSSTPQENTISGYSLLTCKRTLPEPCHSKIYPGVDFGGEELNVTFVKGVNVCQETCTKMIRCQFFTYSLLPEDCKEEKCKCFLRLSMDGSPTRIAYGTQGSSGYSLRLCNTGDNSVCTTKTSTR

male C57BL/6 J mice = test: Bleeding assay; type: in vivo, mouse
Summary of the method: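 Dosing 15 min before cutting: test compound at 0.5 or 2 mg/kg i.v., 0.9% saline (control) or heparin sodium 2 500 U/kg (reference). Mice were male C57BL/6J, 6 weeks old, 18–20 g, n=6–7. Tail cut 2 mm from the tip and immersed in sterile saline at 37°C. Bleeding time recorded until blood flow stopped.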

PK [2] = biological target: T1, PK; test: SPR, PK over LE6-coupled chip; type: binding
FXIIa [3] = biological target: T2, FXIIa (Homo sapiens, UniProt P00748); test: SPR, FXIIa over LE6-coupled chip; type: binding; conditions: read-out: Kd (dissociation rate constant)
T2 sequence (P00748 373-615 limits assumed): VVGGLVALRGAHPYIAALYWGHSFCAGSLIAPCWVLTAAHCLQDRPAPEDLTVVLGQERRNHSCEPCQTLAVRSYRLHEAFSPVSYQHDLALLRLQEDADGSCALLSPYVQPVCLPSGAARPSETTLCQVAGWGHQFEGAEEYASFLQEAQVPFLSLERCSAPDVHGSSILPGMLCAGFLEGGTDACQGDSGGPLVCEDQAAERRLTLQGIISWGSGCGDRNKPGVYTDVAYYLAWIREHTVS
T2 sequence (P00748 20-372 partner limits assumed): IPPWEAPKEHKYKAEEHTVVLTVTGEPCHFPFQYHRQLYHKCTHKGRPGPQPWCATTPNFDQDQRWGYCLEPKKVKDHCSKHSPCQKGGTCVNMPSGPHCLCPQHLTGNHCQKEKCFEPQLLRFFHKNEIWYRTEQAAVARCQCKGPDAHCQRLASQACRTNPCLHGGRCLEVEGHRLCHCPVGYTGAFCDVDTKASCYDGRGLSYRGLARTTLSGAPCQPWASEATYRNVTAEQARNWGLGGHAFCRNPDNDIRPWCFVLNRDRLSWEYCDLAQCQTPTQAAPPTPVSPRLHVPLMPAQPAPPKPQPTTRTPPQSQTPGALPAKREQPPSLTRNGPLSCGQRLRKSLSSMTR

[4] = test system: mouse peritoneal macrophages; test: Cytotoxicity assay; type: cell-based; conditions: 12.5 to 200 μg/mL, 8 h, CCK8
Summary of the method: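 Peritoneal macrophages were elicited in mice with i.p. 3% thioglycollate broth and collected by PBS lavage after 3 days. Cells were cultured in RPMI1640 at 37°C, 5% CO2, seeded at 1×10^6 cells/well and allowed 12 h to adhere. Test compound (12.5–200 µg/mL, plus 0) was added for 8 h, then CCK-8 for 3 h and OD450 read. Viability is expressed as % of control; n=8–12.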

FXIIa [5] = biological target: T2, FXIIa; test: Chromogenic assay, FXIIa; type: biochemical
erythrocytes = test: Hemolysis assay; type: cell-based, human; conditions: up to 200 μg/mL (285 μmol/L), 30 min, 37 °C, PBS pH 7.2, 540 nm
Summary of the method: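 Human blood was centrifuged for 10 min at 3 500 r/min and 25°C. The erythrocytes were resuspended in PBS (0.01 mol/L, pH 7.2) and exposed to test compound (12.5–200 µg/mL, plus 0) or 0.1% Triton X-100 (positive control) for 30 min at 37°C. Samples were spun 5 min at 3 500 r/min and the supernatant A540 read; n=2–3.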

acute IS patients = conditions: ref Kim, 2019; Simão et al., 2017; cited from earlier work
[6] = biological target: T3, activated factor XII (FXIIa) (UniProt P00748 20-372; P00748 373-615); test: cell-based or functional assay
T3 sequence (looked up) 1: T2 sequence (P00748 20-372 partner limits assumed)
T3 sequence (looked up) 2: T2 sequence (P00748 373-615 limits assumed)

plasma kallikrein (PK) [7] = biological target: T4, plasma kallikrein (PK) (UniProt P03952 20-390; P03952 391-638); test: chromogenic enzyme inhibition assay
T4 sequence (P03952 20-390, chain 1 of 2): as the sequence (P03952 20-390 partner limits assumed) above
T4 sequence (P03952 391-638, chain 2 of 2): as the sequence (P03952 391-638 limits assumed) above

[8] = biological target: T3, activated factor XII (FXIIa); test: chromogenic enzyme inhibition assay
plasma kallikrein (PK) [9] = biological target: T4, plasma kallikrein (PK); test: SPR
[10] = biological target: T3, activated factor XII (FXIIa); test: SPR

## heparin sodium
Male C57BL/6J mice
  blood flow after FeCl3-induction: increased blood flow at 5 min and 10 min

## LSEEPE [LE6, Leu-Ser-Glu-Glu-Pro-Glu]
HEK 293T cells
  toxic effects on proliferation: no toxic effects
Mouse splenocytes
  toxic effects on proliferation: no toxic effects
PK [1]
  IC50: ~71 µM
Male C57BL/6 J mice; 0.5 mg/kg i.v., 15 min before tail cut, n=6–7
  bleeding time: without notably extending bleeding time
Male C57BL/6 J mice; LE6 2 mg/kg i.v. vs heparin sodium 2 500 U/kg i.v.
  bleeding time relative to heparin sodium: approximately half that induced by the clinically anticoagulant heparin sodium
PK [2]; read-out: Ka (association rate constant)
  kon: 1790 M⁻¹ s⁻¹
PK [2]; read-out: Kd (dissociation rate constant)
  koff: 0.0141 s⁻¹
FXIIa [3]
  koff: 0.118 s⁻¹
[4]
  toxic effects on proliferation: no toxic effects
FXIIa [5]
  IC50: 71 µM
FXIIa [5]; read-out: inhibition rate of FXIIa
  inhibition at 285 µM: 88.6%
erythrocytes
  hemolysis: no hemolytic side effects

## tissue plasminogen activator [tPA]
Acute IS patients
  efficacy in acute IS: efficacious when administered within 4.5 hours of stroke onset

## LSEEPE [oligopeptide LE6 (Leu-Ser-Glu-Glu-Pro-Glu)]
[6]
  FXIIa activity on chromogenic substrate S-2302, IC50: 71 µM
Plasma kallikrein (PK) [7]
  Ki: 44 µM
[8]
  Ki: 6.37 µM
Plasma kallikrein (PK) [9]
  Kd: 7.88 µM
[10]
  Kd: 46.4 µM
